Compound activity as filed in PubChem.
M5 ag: CHRM5 agonism in calcium assay. P08912. CHO-K1 hM5 cells, Fluo-8 calcium fluorescence; 0% DMSO wells, 100% maximal acetylcholine response. activation, % at 3 µM. actives 0.19% (n = 360,000). AID 624037;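 active = activation above the run's mean over test compounds plus 3 SD, cut at about 23% in these data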;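 also: signal is peak over basal fluorescence ratio across the kinetic read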
Target sequence (P08912 whole entry, looked up): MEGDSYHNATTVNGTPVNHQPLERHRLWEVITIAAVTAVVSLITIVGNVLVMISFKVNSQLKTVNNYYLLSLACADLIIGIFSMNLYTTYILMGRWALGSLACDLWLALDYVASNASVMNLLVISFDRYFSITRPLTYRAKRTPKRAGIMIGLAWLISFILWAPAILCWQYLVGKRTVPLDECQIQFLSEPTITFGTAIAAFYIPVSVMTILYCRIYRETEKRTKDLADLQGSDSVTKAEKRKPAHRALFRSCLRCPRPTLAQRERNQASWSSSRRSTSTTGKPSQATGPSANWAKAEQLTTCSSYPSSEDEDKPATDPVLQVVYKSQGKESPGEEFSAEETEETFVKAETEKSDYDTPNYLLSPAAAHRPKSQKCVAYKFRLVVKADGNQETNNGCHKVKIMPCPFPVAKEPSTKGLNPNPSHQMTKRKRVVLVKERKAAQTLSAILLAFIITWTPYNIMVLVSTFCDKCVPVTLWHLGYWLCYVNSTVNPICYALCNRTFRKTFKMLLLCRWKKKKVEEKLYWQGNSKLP
M4 antag: antagonists of human muscarinic M4 receptor (CHRM4); P08173; CHO-hM4 cells, ACh EC80, Fluo-8 calcium fluorescence; inhibition, % at 3 µM; actives 0.73% (n = 360,000); AID 624125;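 active = inhibition above its plate's cutoff, the mean inhibition of sample wells plus 3 SD, cut at about 27% in these data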
M5 antag: blocks acetylcholine activation of human M5 receptor. CHO-hM5 cells, Fluo-8 calcium fluorescence, ACh EC80. inhibition, % at 3 µM. actives 0.59% (n = 360,000);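 active = inhibition above a per-plate cutoff, the mean of that plate's test compounds plus 3 SD, cut at about 27% in these data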
M4 PAM: potentiates acetylcholine response at human M4 receptor; P08173; CHO-K1 hM4/Gqi5, Fluo-8 calcium fluorescence, ACh EC20; 0% = ACh EC20, 100% = maximal ACh; activation, % at 3 µM; actives 0.4% (n = 360,000);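 active = activation above its plate's cutoff, the mean activation of sample wells plus 3 SD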
M4 ag: CHRM4 agonism in calcium assay; P08173; CHO-K1 hM4/Gqi5, Fluo-8 calcium fluorescence; vehicle 0%, full acetylcholine response 100%; activation, % at 3 µM; actives 0.14% (n = 360,000); AID 624127;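 active = activation above the run mean over all test wells plus 3 SD, cut at about 32% in these data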;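 also: peak over basal fluorescence ratio per well then scaled between controls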
M5 PAM: positive allosteric modulators of human muscarinic M5 receptor; P08912; CHO-K1 hM5, Fluo-8 calcium, ACh EC20 PAM; 0% = ACh EC20, 100% = ACh EC100; activation, % at 3 µM; actives 0.3% (n = 360,000); AID 624038;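 active = activation above the run cutoff, the mean activation of all test compounds plus 3 SD, cut at about 18% in these data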
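Assay system – human M5 receptor in CHO-K1 cells · Read-out – % activation, ACh-normalized · Technique – Fluo-8 calcium fluorescence · Dosing – single-point, 3 µM nominal · Incubation – Fluo-8 loading 80 min at 37 °C plus 30 min room temperature · Repeats – singlicate, one well per test compound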
A number is an active result. In the library only some 1.8% were active in any assay of this set; here they are far more common.

Cc1cccc(-c2n[nH]nc2C2=CC(=O)CC(C)(C)C2)c1 was read as M5 ag inactive, M4 antag inactive, M5 antag inactive, M4 PAM inactive, M4 ag inactive and M5 PAM inactive.
For O=C(c1cccc(S(=O)(=O)N2CCCCC2)c1)N1CCN(c2ccccc2)CC1 the results were M5 ag inactive, M4 antag inactive, M5 antag inactive, M4 PAM inactive, M4 ag inactive and M5 PAM inactive.
Screening S=C1N(c2ccccc2)C(c2ccc(Br)cc2)N2CCCN12 (configuration not stated) returned M5 ag inactive, M4 antag 79, M5 antag 38, M4 PAM inactive, M4 ag inactive and M5 PAM inactive.
Screening COc1ccc(CNS(=O)(=O)c2ccc3c(c2)N(C)CCO3)cc1 returned M5 ag inactive, M4 antag inactive, M5 antag 29, M4 PAM inactive, M4 ag inactive and M5 PAM inactive.
`COc1ccc(CN2C(=O)c3ccccc3C2c2nnnn2-c2ccc3c(c2)OCCO3)cc1` (configuration not stated) gave M5 ag inactive, M4 antag inactive, M5 antag inactive, M4 PAM inactive, M4 ag inactive and M5 PAM inactive.
Screening CCCCc1c(-c2ccc(OC)cc2)ncn1CCc1ccccc1OC returned M5 ag inactive, M4 antag 33, M5 antag inactive, M4 PAM inactive, M4 ag inactive and M5 PAM inactive.
For Cc1cccc(CSc2nncc(=O)[nH]2)c1 the results were M5 ag inactive, M4 antag inactive, M5 antag inactive, M4 PAM 14.8, M4 ag inactive and M5 PAM inactive.
For O=C(/C=C/c1ccco1)N1CCC(Cc2ccccc2)CC1 the results were M5 ag inactive, M4 antag inactive, M5 antag inactive, M4 PAM inactive, M4 ag inactive and M5 PAM inactive.
`Cc1sc2nc(CN3CCCC3)nc(N3CCN(C(=O)c4ccco4)CC3)c2c1C` gave M5 ag inactive, M4 antag inactive, M5 antag inactive, M4 PAM inactive, M4 ag inactive and M5 PAM inactive.
Cc1ccc(C2N(C)c3ccccc3-c3nc4ccccc4n32)o1 (configuration not stated) was read as M5 ag inactive, M4 antag inactive, M5 antag inactive, M4 PAM inactive, M4 ag inactive and M5 PAM inactive.
CCN1CCC(CN2CCNC2=S)CC1 was read as M5 ag inactive, M4 antag inactive, M5 antag inactive, M4 PAM inactive, M4 ag inactive and M5 PAM inactive.
Screening COc1ccc(OC)c(C2C=C(C34CC5CC(CC(C5)C3)C4)NC(=S)N2)c1 (configuration not stated) returned M5 ag inactive, M4 antag 43, M5 antag inactive, M4 PAM inactive, M4 ag inactive and M5 PAM inactive.
Screening CCCCCCCCCCCCCCCC[n+]1cccc2ccccc21 returned M5 ag inactive, M4 antag 51.6, M5 antag 63.5, M4 PAM inactive, M4 ag inactive and M5 PAM inactive.
Screening COc1ccc(/C=C2\CN(Cc3ccccc3)C/C(=C\c3ccc(OC)c(O)c3)C2=O)cc1O returned M5 ag inactive, M4 antag inactive, M5 antag 27.0, M4 PAM inactive, M4 ag inactive and M5 PAM inactive.
For O=C(Nc1ccc(Cl)cc1)c1ccc(-n2cncn2)c([N+](=O)[O-])c1 the results were M5 ag inactive, M4 antag 29, M5 antag inactive, M4 PAM inactive, M4 ag inactive and M5 PAM inactive.
`O=C(O)c1ccc(O)cc1O` gave M5 ag inactive, M4 antag inactive, M5 antag inactive, M4 PAM inactive, M4 ag inactive and M5 PAM inactive.
CC1(C(=O)NCc2cccs2)Cc2c(-c3ccc4c(c3)OCO4)ccnc2O1 (configuration not stated) was read as M5 ag inactive, M4 antag inactive, M5 antag inactive, M4 PAM inactive, M4 ag inactive and M5 PAM inactive.
`CN1CCN(c2cc(-c3ccc4ccccc4c3)nc3ccnn23)CC1` gave M5 ag inactive, M4 antag inactive, M5 antag inactive, M4 PAM inactive, M4 ag inactive and M5 PAM inactive.
`COCCN(Cc1ccc(C)cc1)C(=O)[C@H]1O[C@@H](n2ccc(=O)[nH]c2=O)[C@H](O)[C@@H]1O` gave M5 ag inactive, M4 antag inactive, M5 antag inactive, M4 PAM inactive, M4 ag inactive and M5 PAM inactive.
NC(=Nc1ccccc1)Nc1ccccc1 was read as M5 ag 41, M4 antag 60, M5 antag inactive, M4 PAM inactive, M4 ag 124 and M5 PAM inactive.
Screening Nc1cc(=O)[nH]c(SCC(=O)Nc2cccnc2Cl)n1 returned M5 ag inactive, M4 antag inactive, M5 antag inactive, M4 PAM 22, M4 ag inactive and M5 PAM inactive.
For CC(O)CC(=O)OC[C@]12CC[C@H]3[C@@](C)(CC[C@H]4C(C)(C)CCC[C@]34C)[C@@H]1CC(C1=CC(=O)OC1O)O2 (some centres not stated) the results were M5 ag inactive, M4 antag 64, M5 antag inactive, M4 PAM inactive, M4 ag inactive and M5 PAM inactive.
COC(=O)CCCCCCCCCC[N+]1(C)CCCCC1 was read as M5 ag inactive, M4 antag 31, M5 antag inactive, M4 PAM inactive, M4 ag inactive and M5 PAM inactive.
For COc1ccc([C@H]2C[C@H](O)[C@@H](n3cc(COC(=O)c4ccccc4)nn3)CN2CC2CCCCC2)cc1 the results were M5 ag inactive, M4 antag inactive, M5 antag inactive, M4 PAM inactive, M4 ag inactive and M5 PAM inactive.
Screening CCNC(=O)C1(C)CCCN(Cc2cccc(Oc3ccccc3)c2)C1 (configuration not stated) returned M5 ag inactive, M4 antag inactive, M5 antag inactive, M4 PAM inactive, M4 ag inactive and M5 PAM inactive.
